Source: ChEMBL document CHEMBL4270570 (Eur J Med Chem, 2018)

Experiments:
[1] = system: Human immunodeficiency virus 1; experiment: Antiviral activity against HIV1 infected in CD4/CXCR4/CCR5 expressing human P4R5 MAGI cells preincubated with cells for 24 hrs followed by viral infection measured after 48 hrs by beta-galactosidase reporter gene assay; type: functional, organism-based
[2] = Cytotoxicity against human P4R5 MAGI cells; type: cell-based
Procedure, shortened: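 P4R5 cells express CD4, CXCR4, CCR5 and an HIV LTR-driven β-galactosidase reporter. They were seeded at 4×10^3 cells per well in DMEM/10% FBS with puromycin (1 µg/mL).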

[3] = target: Human immunodeficiency virus type 1 integrase (Human immunodeficiency virus 1, UniProt Q7ZJM1); experiment: Inhibition of HIV integrase strand transfer activity using 5'-biotin/3'-Cy5-labeled DNA substrate preincubated for 5 mins followed by substrate addition measured after 30 mins by HTS assay
Human immunodeficiency virus type 1 integrase, sequence (Q7ZJM1 whole entry): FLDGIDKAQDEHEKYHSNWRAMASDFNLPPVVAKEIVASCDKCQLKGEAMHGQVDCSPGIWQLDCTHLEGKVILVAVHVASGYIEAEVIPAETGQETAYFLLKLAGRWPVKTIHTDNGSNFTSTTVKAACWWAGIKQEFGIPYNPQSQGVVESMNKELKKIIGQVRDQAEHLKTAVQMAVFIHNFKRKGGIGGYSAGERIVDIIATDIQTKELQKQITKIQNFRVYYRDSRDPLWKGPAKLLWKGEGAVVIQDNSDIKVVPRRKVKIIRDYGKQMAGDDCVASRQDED

Gag-Pol polyprotein = Gag-Pol polyprotein (Human immunodeficiency virus type 1 group M subtype B (isolate HXB2)(HIV-1), UniProt P04585); experiment: Inhibition of HIV1 reverse transcriptase polymerase activity using 18 nucleotide DNA primer and 100 nucleotide DNA template after 30 mins; set-up: species or system Human immunodeficiency virus 1
Procedure, shortened: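 Full-length RT at 20 nM with 40 nM template/primer (18-nt DNA primer on 100-nt DNA template) and 10 µM dNTPs in 50 mM Tris pH 7.8, 50 mM NaCl. Started with 6 mM MgCl2, with 1% DMSO and increasing compound concentrations. Primer extension ran 30 min at 37 °C and was stopped with 100 mM EDTA.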

[4] = target: Human immunodeficiency virus type 1 reverse transcriptase (Human immunodeficiency virus 1, UniProt Q72547); experiment: Inhibition of HIV1 reverse transcriptase RNaseH activity using 3'-fluorescein/5'-Dabcyl labeled HTS-1 substrate
[5] = Effective permeability of the compound at 10 uM after 5 hrs by PAMPA; type: ADME
Procedure, shortened: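 Lipid-precoated PAMPA plates thawed 30 min at room temperature. Compounds diluted from 10 mM DMSO stock into DPBS to 10 µM final and placed in donor wells, with DPBS in acceptor wells. Incubated 5 h at 25 °C without agitation. Donor and acceptor concentrations measured by LC-MS/MS. Pe calculated from acceptor and equilibrium concentrations, filter area 0.3 cm² and well volumes.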

| SMILES | EC50 [1] [µM] | CC50 [2] [µM] | IC50 [3] [µM] | IC50 (Gag-Pol polyprotein) [µM] | IC50 [4] [µM] | Peff [5] [×10⁻⁶ cm/s] |
| --- | --- | --- | --- | --- | --- | --- |
| CCc1ccccc1Sc1cc(=O)n(O)c(=O)[nH]1 | 6.2 | > 100 | 0.75 | > 10 | 0.01 |  |
| O=c1cc(Sc2cccc(-c3ccc(Cl)cc3)c2)[nH]c(=O)n1O | 10 | > 100 | > 1 | 7.8 | 0.005 |  |
| O=c1cc(Sc2ccc(-c3ccc(Cl)cc3)cc2)[nH]c(=O)n1O | 16 | > 100 | > 1 | > 10 | 0.007 |  |
| O=c1cc(Sc2cccc(Br)c2)[nH]c(=O)n1O | 8.2 | > 100 | 1.2 | > 10 | 0.011 |  |
| O=c1cc(Sc2ccccc2-c2ccc(C(F)(F)F)cc2)[nH]c(=O)n1O | 7 | > 100 | > 100 | > 10 | 0.013 |  |
| CCc1ccc(Sc2cc(=O)n(O)c(=O)[nH]2)cc1 | 11 | > 100 | 1.3 | > 10 | 0.01 |  |
| COc1ccccc1Sc1cc(=O)n(O)c(=O)[nH]1 | 9 | > 100 | 8.4 | > 10 | 0.017 |  |
| O=c1cc(Sc2cccc(Cl)c2)[nH]c(=O)n1O | 6.3 | > 100 | 0.59 | > 10 | 0.011 |  |
| O=c1[nH]c(Sc2ccc(Br)cc2)c(Br)c(=O)n1O |  |  |  | 5 | 0.07 |  |
| O=c1cc(Sc2ccc(-c3ccccc3)cc2)[nH]c(=O)n1O |  |  |  | 3.2 | 0.09 |  |
| O=c1[nH]c(Sc2ccc(Br)cc2)c(I)c(=O)n1O |  |  |  | 0.46 | 0.12 |  |
| O=c1cc(Sc2ccc(-c3ccc(F)cc3)cc2)[nH]c(=O)n1O | 12 | > 100 | > 1 | > 10 | 0.006 |  |
| O=c1cc(Sc2ccccc2Br)[nH]c(=O)n1O | 6.5 | > 100 | 1.1 | > 10 | 0.008 |  |
| COc1ccc(Sc2cc(=O)n(O)c(=O)[nH]2)cc1 | > 20 | > 100 | 3.6 | > 10 | 0.012 |  |
| O=c1cc(Sc2ccccc2C(F)(F)F)[nH]c(=O)n1O | 6.6 | > 100 | 0.88 | > 10 | 0.012 |  |
| O=c1cc(Sc2ccc(-c3cccc(F)c3)cc2)[nH]c(=O)n1O | 7.2 | > 100 | > 1 | 10 | 0.005 |  |
| O=c1cc(Sc2cccc(-c3ccc(F)cc3)c2)[nH]c(=O)n1O | 5 | > 100 | > 0.14 | 9.9 | 0.005 |  |
| COc1ccc(-c2ccc(Sc3cc(=O)n(O)c(=O)[nH]3)cc2)cc1F | 8 | > 100 | > 0.14 | 6.8 | 0.004 |  |
| Cc1ccc(-c2ccc(Sc3cc(=O)n(O)c(=O)[nH]3)cc2)cc1 | 7.5 | > 100 | > 1 | 7 | 0.006 |  |
| O=c1cc(Sc2cccc(-c3cccc(C(F)(F)F)c3)c2)[nH]c(=O)n1O | 8.3 | > 100 | > 1 | 7.7 | 0.007 |  |
| O=c1cc(Sc2ccccc2)[nH]c(=O)n1O | 11 | > 100 | 1.1 | > 10 | 0.016 |  |
| O=c1cc(Sc2cccc(C(F)(F)F)c2)[nH]c(=O)n1O | 6.2 | > 100 | 0.88 | > 10 | 0.013 |  |
| Cc1ccc(Sc2cc(=O)n(O)c(=O)[nH]2)cc1 | > 20 | > 100 | 2.8 | > 10 | 0.033 | 0.92 |

| SMILES | EC50 [1] [µM] | CC50 [2] [µM] | IC50 [3] [µM] | IC50 (Gag-Pol polyprotein) [µM] | IC50 [4] [µM] | Peff [5] [×10⁻⁶ cm/s] |
| --- | --- | --- | --- | --- | --- | --- |
| O=c1cc(Sc2ccc(-c3ccc(C(F)(F)F)cc3)cc2)[nH]c(=O)n1O | 12 | > 100 | > 1 | 8.4 | 0.039 |  |
| COc1cccc(Sc2cc(=O)n(O)c(=O)[nH]2)c1 | 16 | > 100 | 2.7 | > 10 | 0.013 |  |
| COc1ccc(-c2ccc(Sc3cc(=O)n(O)c(=O)[nH]3)cc2)cc1OC | > 20 | > 100 | 0.33 | 10 | 0.004 | 0.9 |
| O=c1cc(Sc2cccc(-c3ccc(C(F)(F)F)cc3)c2)[nH]c(=O)n1O | 11 | > 100 | > 0.14 | 10 | 0.007 |  |
| O=c1cc(Sc2cccc(-c3cccc(F)c3)c2)[nH]c(=O)n1O | 6.5 | > 100 | 0.24 | 9.6 | 0.006 |  |
| O=c1cc(Sc2ccccc2-c2ccc(F)cc2)[nH]c(=O)n1O | 11 | > 100 | > 100 | > 10 | 0.012 |  |
| COc1cccc(-c2ccc(Nc3cc(=O)n(O)c(=O)[nH]3)cc2)c1 | > 25 | > 25 |  |  |  |  |
| O=c1cc(Sc2ccc(Br)cc2)[nH]c(=O)n1O |  |  |  | 7 | 0.01 |  |
| O=c1cc(Sc2cccc(-c3ccc(F)c(Cl)c3)c2)[nH]c(=O)n1O | 11 | > 100 | > 1 | 5.6 | 0.005 |  |
| COc1cccc(-c2ccc(Sc3cc(=O)n(O)c(=O)[nH]3)cc2)c1 | 7.7 | > 100 | > 1 | 10 | 0.005 |  |
| O=c1cc(Sc2ccc(O)cc2)[nH]c(=O)n1O | > 20 | > 100 | 1.6 | > 10 | 0.011 |  |
| O=c1cc(Sc2ccc(F)cc2)[nH]c(=O)n1O | > 20 | > 100 | 6.8 | > 10 | 0.037 |  |
| COc1ccc(-c2ccc(Sc3cc(=O)n(O)c(=O)[nH]3)cc2)cc1 | 10 | > 100 | > 100 | 10 | 0.006 |  |
| Cc1cc(-c2ccc(Sc3cc(=O)n(O)c(=O)[nH]3)cc2)ccc1F | 18 | > 100 | > 10 | > 10 | 0.005 |  |
| O=c1cc(Sc2ccc(-c3cccc(C(F)(F)F)c3)cc2)[nH]c(=O)n1O | > 20 | > 100 | > 100 | > 10 | 0.008 |  |
| O=c1cc(Sc2ccc(C(F)(F)F)cc2)[nH]c(=O)n1O | > 20 | > 100 | > 10 | > 10 | 0.031 |  |
| O=c1cc(Sc2ccccc2F)[nH]c(=O)n1O | 4.7 | > 100 | 0.77 | > 10 | 0.015 |  |
| O=c1cc(Sc2ccc(Cl)cc2)[nH]c(=O)n1O | > 20 | > 100 | 0.64 | > 10 | 0.012 | 0.35 |
| COc1cc(OC)cc(-c2ccc(Sc3cc(=O)n(O)c(=O)[nH]3)cc2)c1 | 17 | > 100 | > 100 | > 10 | 0.006 |  |
| O=c1cc(Sc2cccc3ccccc23)[nH]c(=O)n1O | 6.3 | > 100 | 0.79 | 10 | 0.007 |  |
| O=c1cc(Sc2cccc(F)c2)[nH]c(=O)n1O | 9.1 | > 100 | 0.49 | > 10 | 0.014 |  |
| O=c1cc(Sc2ccc(-c3ccc(O)cc3)cc2)[nH]c(=O)n1O | > 20 | > 100 | 0.17 | > 10 | 0.004 | 0.039 |
| O=c1cc(Sc2ccc([N+](=O)[O-])cc2)[nH]c(=O)n1O | > 20 | > 100 | 3.4 | > 10 | 0.012 | 0.032 |
